Experimental findings from ChEMBL document CHEMBL3045048, “Synthesis and antifungal action of new tricyclazole analogues” (2004) are described below.

Activity calls are given as the source filed them. The calls are words filed in the database; no cut-off is given here.

In experiment [1] the test system is Botrytis cinerea. Nature of the experiment: microbe, parasite or virus in culture. The class given is functional. The settings on record: 120 h, read-out: GI.
Experiment [2] has as its system Botrytis cinerea. Put plainly: microbe, parasite or virus in culture. The class given is functional. Particulars: 120 h, read-out: GI. The source holds these as a separate data set.
In experiment [3] the test system is Botrytis cinerea. Put plainly: microbe, parasite or virus in culture. It is filed as functional. Particulars: 120 h, read-out: GI. The source holds these as a separate data set.
The subject of experiment [4] is Penicillium italicum. Put plainly: microbe, parasite or virus in culture. Particulars: ATCC 48952, 120 h, read-out: GI. It is filed as functional.
For experiment [5], the system named is Pyricularia grisea. Put plainly: microbe, parasite or virus in culture. The class given is functional. The settings on record: 120 h, read-out: GI.
For experiment [6], the system named is Trichoderma harzianum. Nature of the experiment: microbe, parasite or virus in culture. The settings on record: (Pers.)-Tul, 120 h, read-out: GI. It is filed as functional.
For experiment [7], the system named is Botrytis cinerea. Nature of the experiment: microbe, parasite or virus in culture. The class given is functional. The settings on record: 120 h, read-out: GI. This is another data set of the same source.
Experiment [8] deals with Pyricularia grisea. Put plainly: microbe, parasite or virus in culture. It is filed as functional. Particulars: 120 h, read-out: GI. This is another data set of the same source.
The test system of experiment [9] is Pyricularia grisea. Nature of the experiment: microbe, parasite or virus in culture. It is filed as functional. The settings on record: 120 h, read-out: GI. This is another data set of the same source.
The subject of experiment [10] is Alternaria solani. Nature of the experiment: microbe, parasite or virus in culture. The class given is functional. The settings on record: 120 h, read-out: GI.
The test system of experiment [11] is Berkeleyomyces basicola. Nature of the experiment: microbe, parasite or virus in culture. It is filed as functional. The settings on record: 120 h, read-out: GI.
Experiment [12] deals with Trichoderma viride. Nature of the experiment: microbe, parasite or virus in culture. The settings on record: 120 h, read-out: GI. It is filed as functional.
Experiment [13] deals with Sclerotinia minor. Nature of the experiment: microbe, parasite or virus in culture. The class given is functional. The settings on record: 120 h, read-out: GI.
Experiment [14] concerns Penicillium italicum. Put plainly: microbe, parasite or virus in culture. It is filed as functional. The settings on record: ATCC 48952, 120 h, read-out: GI. The source holds these as a separate data set.
For experiment [15], the system named is Trichoderma harzianum. Put plainly: microbe, parasite or virus in culture. It is filed as functional. Particulars: (Pers.)-Tul, 120 h, read-out: GI. This is another data set of the same source.
Experiment [16] has as its system Pyricularia grisea. Put plainly: microbe, parasite or virus in culture. It is filed as functional. The settings on record: 120 h, read-out: GI. The source holds these as a separate data set.
Experiment [17] relates to Alternaria solani. Nature of the experiment: microbe, parasite or virus in culture. It is filed as functional. The settings on record: 120 h, read-out: GI. The source holds these as a separate data set.
For experiment [18], the system named is Trichoderma viride. Put plainly: microbe, parasite or virus in culture. Particulars: 120 h, read-out: GI. It is filed as functional. The source holds these as a separate data set.
The subject of experiment [19] is Sclerotinia minor. Nature of the experiment: microbe, parasite or virus in culture. The class given is functional. The settings on record: 120 h, read-out: GI. The source holds these as a separate data set.
Experiment [20] relates to Penicillium crustosum. Nature of the experiment: microbe, parasite or virus in culture. The class given is functional. Particulars: 120 h, read-out: GI.
Experiment [21] concerns Penicillium crustosum. Nature of the experiment: microbe, parasite or virus in culture. The class given is functional. Particulars: 120 h, read-out: GI. This is another data set of the same source.
The subject of experiment [22] is Berkeleyomyces basicola. Put plainly: microbe, parasite or virus in culture. It is filed as functional. The settings on record: 120 h, read-out: GI. The source holds these as a separate data set.
The subject of experiment [23] is Pyricularia grisea. Nature of the experiment: Antifungal activity against Magnaporthe grisea assessed as bleaching of hyphae at 200 ug/ml after 5 days by electron microscopy. It is filed as functional, organism-based. In short, it runs like this: (§1)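 Mycelium disks (10 mm) from stationary-phase cultures were grown on cellophane over PDA at 26 ± 1 °C to log phase. They were then moved to PDA containing compound at 200 µg mL-1 from DMSO stock (final DMSO 0.1%), with 0.1% DMSO controls. Pigmentation was judged visually and photographically against untreated cultures of the same age.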

Experiment [24] concerns Penicillium italicum. Put plainly: Antifungal activity against Penicillium italicum ATCC 48952 assessed as color variation of hyphae at 200 ug/ml after 5 days by electron microscopy. It is filed as functional, organism-based. A digest of the protocol: as §1
In experiment [25] the test system is Berkeleyomyces basicola. Put plainly: Antifungal activity against Thielaviopsis basicola Went assessed as color variation of hyphae at 200 ug/ml after 5 days by electron microscopy. It is filed as functional, organism-based. In short, it runs like this:
as §1

In experiment [26] the test system is Penicillium crustosum. Put plainly: Antifungal activity against Penicillium crustosum assessed as color variation of hyphae at 200 ug/ml after 5 days by electron microscopy. The class given is functional, organism-based. In short, it runs like this:
as §1

For experiment [27], the system named is Botrytis cinerea. Nature of the experiment: Antifungal activity against Botryotinia fuckeliana assessed as increased quantities of material in immediate layer of cell wall at 200 ug/ml after 5 days by electron microscopy. It is filed as functional, organism-based.
Experiment [28] has as its system Botrytis cinerea. Put plainly: Antifungal activity against Botryotinia fuckeliana assessed as anamalous stratification at septa at 200 ug/ml after 5 days by electron microscopy. It is filed as functional, organism-based.
In experiment [29] the test system is Trichoderma harzianum. Put plainly: Antifungal activity against Trichoderma harzianum (Pers.)-Tul assessed as color variation of hyphae at 200 ug/ml after 5 days by electron microscopy. The class given is functional, organism-based. A digest of the protocol: as §1
Experiment [30] concerns Alternaria solani. Nature of the experiment: Antifungal activity against Alternaria solani Nees assessed as bleaching of hyphae at 200 ug/ml after 5 days by electron microscopy. It is filed as functional, organism-based. A digest of the protocol:
as §1

In experiment [31] the test system is Botrytis cinerea. Nature of the experiment: Antifungal activity against Botryotinia fuckeliana assessed as inhibition of pigmentation of hyphae at 200 ug/ml after 5 days by electron microscopy. The class given is functional, organism-based. A digest of the protocol:
as §1

For experiment [32], the system named is Sclerotinia minor. Nature of the experiment: Antifungal activity against Sclerotinia minor assessed as color variation of hyphae at 200 ug/ml after 5 days by electron microscopy. It is filed as functional, organism-based. In short, it runs like this: as §1

In the case of `Cc1cccc2sc3nncn3c12` [TRICYCLAZOLE], the inhibition of growth at 100 µg/mL in the experiment on Botrytis cinerea [1] is 29.6%; in the experiment with Pyricularia grisea [8], 62.3%; in the experiment with Trichoderma viride [12], 20.2%; in the experiment on Penicillium italicum [14], 20.1%; in the experiment on Trichoderma harzianum [15], 20%; in the experiment with Alternaria solani [17], 0%. The inhibition of growth at 100 µg/mL in the experiment with Sclerotinia minor [19] worked out at 0%; with Penicillium crustosum [20], 80.3%; with Berkeleyomyces basicola [22], 40.1%. The inhibition of growth at 10 µg/mL in the experiment with Botrytis cinerea [2] and with Pyricularia grisea [16] was 0% each time. Further, the inhibition of growth at 50 µg/mL with Botrytis cinerea [3] was determined as 8.3%; with Pyricularia grisea [9] it was 24.1%. Also, the inhibition of growth at 200 µg/mL came out at 70.4% in the experiment with Penicillium italicum [4]; 94% in the experiment on Pyricularia grisea [5]; 50.2% in the experiment on Trichoderma harzianum [6]; 77.8% with Botrytis cinerea [7]; 0% with Alternaria solani [10]; 66.6% in the experiment on Berkeleyomyces basicola [11]. Further, the inhibition of growth at 200 µg/mL came to 0% in the experiment on Sclerotinia minor [13], 60% in the experiment on Trichoderma viride [18] and 95% in the experiment with Penicillium crustosum [21].

`Cn1ncc2sc3nncn3c21`: the values for the inhibition of growth at 100 µg/mL in the experiment on Botrytis cinerea [1] and with Pyricularia grisea [8] were 19.3% and 24%, respectively. Besides, the figures for the inhibition of growth at 10 µg/mL in the experiment on Botrytis cinerea [2] and in the experiment on Pyricularia grisea [16] were 0% and 3%, respectively. Also, the inhibition of growth at 50 µg/mL with Botrytis cinerea [3] stood at 4%; in the experiment with Pyricularia grisea [9], 8.2%. In addition, the figures for the inhibition of growth at 200 µg/mL with Pyricularia grisea [5] and in the experiment on Botrytis cinerea [7] were 43.4% and 32.2%, respectively.

Turning to `Cc1nn(C)c2c1sc1nncn12`, the inhibition of growth at 100 µg/mL was found to be 28.8% with Botrytis cinerea [1]; 20.5% in the experiment with Pyricularia grisea [8]; 0% in the experiment with Trichoderma viride [12]; 0% with Penicillium italicum [14]; 0% with Trichoderma harzianum [15]; 0% in the experiment with Alternaria solani [17]. The inhibition of growth at 100 µg/mL in the experiment on Sclerotinia minor [19], with Penicillium crustosum [20] and in the experiment on Berkeleyomyces basicola [22] was 0% each time. In addition, the figures for the inhibition of growth at 10 µg/mL with Botrytis cinerea [2] and in the experiment with Pyricularia grisea [16] were 10.8% and 12.2%, respectively. The inhibition of growth at 50 µg/mL stood at 14.6% in the experiment with Botrytis cinerea [3] and 13% in the experiment on Pyricularia grisea [9]. The outcome in the experiment with Pyricularia grisea [23], in the experiment with Penicillium italicum [24], in the experiment on Berkeleyomyces basicola [25], in the experiment on Penicillium crustosum [26], with Botrytis cinerea [27] and in the experiment on Botrytis cinerea [28] was Active. The result in the experiment with Trichoderma harzianum [29], with Alternaria solani [30] and with Sclerotinia minor [32] was Active. The inhibition of growth at 200 µg/mL in the experiment on Penicillium italicum [4] was found to be 0%; in the experiment on Pyricularia grisea [5] it was 59.1%; with Trichoderma harzianum [6], 0%; with Botrytis cinerea [7] it was 65.4%; in the experiment on Alternaria solani [10] it was 23.4%; with Berkeleyomyces basicola [11], 0%. The figures for the inhibition of growth at 200 µg/mL in the experiment with Sclerotinia minor [13], with Trichoderma viride [18] and in the experiment on Penicillium crustosum [21] were 0%, 0% and 10%, respectively. Besides, the result in the experiment with Botrytis cinerea [31] was inactive.
